Screening results deposited in PubChem BioAssay by Broad Institute.
SKKanGAS inh: SKKanGAS growth inhibition. S. pyogenes SKKanGAS, kanamycin growth, BacTiter-Glo, 6 h. inhibition, % at 7.5 µM. 300,000 compounds, 1.3% hits. AID 1662;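 active = mean replicate score, as percent of positive control median, at least 50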;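 also: strain carries kanamycin resistance gene driven by streptokinase promoter and grows in 40 µg/ml kanamycin; loss of luminescence reflects streptokinase promoter inhibition or plain growth inhibition; 0% = median of DMSO wells and 100% = positive control at its reference dose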
Beta cell apopt: blocks beta cell apoptosis. 300,000 compounds, 0.8% hits. protection from apoptosis, % (no concentration beside the values). AID 435005. INS-1E cytokine-induced death, ATP luminescence, 48 h; percent of positive-control rescue, neutral wells zero;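 active = Every replicate reaches about 75%, or at least half do and their mean reaches it too, limit read from the data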;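 also: 0% = cytokine-treated negative control wells and 100% = positive control rescue; higher means more ATP so stronger rescue from cytokine killing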
CSC inhib: cancer stem cell inhibition; cancer stem cell-like cells viability, luminescence; AID 2717; inhibition, % at 7.5 µM; 300,000 compounds, 1.1% hits; in the data active = inhibition above about 75%; tested in HMLE shEcad cells
T cruzi inh: T. cruzi replication inhibition | T. cruzi beta-gal in NIH3T3, luminescence, 90 h | inhibition, % (concentration not given with the values) | 300,000 compounds, 1.4% hits;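 active = mean inhibition across valid replicates above about 55%, limit read from the data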;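 also: signal also drops with host cell toxicity which is not excluded here; 0% = plate median of DMSO wells and 100% = zero luminescence signal; higher percent means less beta-gal luminescence so fewer parasites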
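Material: NIH/3T3 host cells with β-galactosidase reporter T. cruzi; Input: 5,000 host fibroblasts per well; Medium: DMEM, 2% fetal bovine serum; Compound: 50 nL DMSO compound solution per well; Schedule: 3 h host attachment, then at least 90 h co-culture; Detection: luminescent β-galactosidase signal after 60 min lysis.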
HIF activator: HIF pathway transcriptional activation; U2OS HRE-luciferase reporter, luminescence; normalized: DMSO 0%, desferrioxamine 100%; activation, % at 7.5 µM (by protocol); 300,000 compounds, 0.32% hits; AID 1910;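 active = mean activation of at least 10% of the iron chelator positive control signal, with at least half of replicates also reaching 10%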
PfHsp90 set2: inhibits growth of yeast expressing Plasmodium falciparum Hsp90. S. cerevisiae expressing PfHsp90, BacTiter-Glo ATP, 48 h; yeast lacking PDR1 and PDR3 efflux regulators. inhibition, % at 9.4 µM. 310,000 compounds, 0.32% hits. AID 504621;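 active = every replicate shows inhibition above about 80%, whatever the replicate mean, limit read from the data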;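 also: 0% = DMSO neutral controls and 100% = 20 µM radicicol positive controls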
Numbers without * were called inactive. A selection: hits, their analogues and other compounds. The true share with any hit is near 3.6%.

Screening CCn1c(=S)[nH]c2sc3c(c2c1=O)CCCC3 returned SKKanGAS inh 27, Beta cell apopt 0, CSC inhib 4, T cruzi inh -2, HIF activator -2 and PfHsp90 set2 -44.
Cn1nc(C(=O)Nc2nc(-c3ccccn3)cs2)c2ccccc2c1=O was read as PfHsp90 set2 -13.
For Cc1ccc(C(=O)Nc2nnc(-c3ccco3)o2)cc1 the results were SKKanGAS inh 13, Beta cell apopt -1, CSC inhib -3, T cruzi inh -16, HIF activator 0 and PfHsp90 set2 -5.
Screening CC(C)c1ccccc1-n1c(SCC(=O)N2CCc3ccccc3C2)nc2ccccc2c1=O returned SKKanGAS inh -2, Beta cell apopt 121*, CSC inhib 12, T cruzi inh 13, HIF activator -1 and PfHsp90 set2 7.
CC(=O)OCC1=C(C(=O)O)N2C(=O)[C@@H](NC(=O)CSc3ccncc3)[C@H]2SC1 was read as PfHsp90 set2 20.
For COc1cccc(N2CC(C(=O)Nc3nnc(SCCC4OCCO4)s3)CC2=O)c1 (stereo not drawn) the results were SKKanGAS inh 2, Beta cell apopt -7, CSC inhib -8, T cruzi inh -5, HIF activator 0 and PfHsp90 set2 23.
Screening CC1(C)N=C(SCC(=O)Nc2ccc(Cl)cc2)C(c2ccccc2)=N1 returned SKKanGAS inh -3, Beta cell apopt -32, CSC inhib 24, T cruzi inh -8 and HIF activator 0.
Screening O=C(NCC1CCCO1)c1cc(-c2ccccc2F)no1 (stereo not drawn) returned SKKanGAS inh 31, Beta cell apopt 13, CSC inhib -12, T cruzi inh -18, HIF activator 13* and PfHsp90 set2 11.
Screening C[C@@H](C(=O)NCCc1ccccc1)N1C(=O)N2CCc3c([nH]c4ccccc34)[C@@]2(C)C1=O returned SKKanGAS inh 1, Beta cell apopt 1, CSC inhib -15, T cruzi inh 61*, HIF activator 1 and PfHsp90 set2 3.
Screening CCc1ccc(C(=O)NNc2ccc(Cl)cc2)cc1 returned SKKanGAS inh 5, Beta cell apopt 29, CSC inhib 99*, T cruzi inh 28, HIF activator 0 and PfHsp90 set2 -2.
For COc1ccc(-c2nn(-c3ccccc3)cc2C(=O)N2CCN(S(=O)(=O)c3ccccc3[N+](=O)[O-])CC2)cc1 the results were PfHsp90 set2 99*.
Screening NC(=O)NC(=O)CSc1nc2sc(-c3ccccc3)cc2c(=O)n1-c1ccccc1 returned SKKanGAS inh 62*, Beta cell apopt 5, CSC inhib -8, T cruzi inh 12 and HIF activator 0.
`O=C(NC(=S)NC1CCC(O)CC1)c1ccco1` (stereo not drawn) gave Beta cell apopt -3, CSC inhib -11 and PfHsp90 set2 -16.
Cc1onc(-c2ccccc2)c1-c1nnc(CN2CCN(S(=O)(=O)c3ccccc3F)CC2)o1 was read as Beta cell apopt 11, CSC inhib 10 and PfHsp90 set2 15.
Screening Cc1ccc(Cl)cc1N1CCN(CC(O)COCc2ccco2)CC1 (stereo not drawn) returned SKKanGAS inh -1, Beta cell apopt 0, CSC inhib 37, T cruzi inh 23, HIF activator 194* and PfHsp90 set2 17.
For COc1cc(C)nc(NCc2ccccc2)n1 the results were SKKanGAS inh 0, Beta cell apopt -5, CSC inhib -7, T cruzi inh 8, HIF activator -1 and PfHsp90 set2 30.
COc1ccc(S(=O)(=O)N(C(C)=O)c2ccc(OC(C)=O)c3ccccc23)cc1[N+](=O)[O-] was read as SKKanGAS inh 10, Beta cell apopt 106*, CSC inhib 22, T cruzi inh -4, HIF activator 0 and PfHsp90 set2 -12.
`NC(=O)C1CCN(CC(=O)Nc2ccc3c(c2)OCCO3)CC1` gave Beta cell apopt 1, CSC inhib -3 and PfHsp90 set2 1.
`COc1cc(Br)cc(/C=C/c2ccc3cccc(O)c3n2)c1OC` gave SKKanGAS inh 93*, Beta cell apopt 16, CSC inhib 52, T cruzi inh 48, HIF activator 0 and PfHsp90 set2 14.
Screening CCC(C)(C)n1nnnc1C(c1ccc(C)cc1)N(Cc1ccco1)Cc1cccs1 (stereo not drawn) returned SKKanGAS inh -2, Beta cell apopt 14, CSC inhib 33, T cruzi inh 55*, HIF activator 0 and PfHsp90 set2 -1.
For COc1cc(-c2nc(C(=O)NCC3CCCO3)cc3c2[nH]c2ccccc23)cc(OC)c1OC (stereo not drawn) the results were SKKanGAS inh 36, Beta cell apopt 25, CSC inhib 9, T cruzi inh 32 and HIF activator 0.
Screening O=C1NC(=O)C2(CCCCCCC2)N1 returned PfHsp90 set2 0.
Screening COc1ccc(Cc2nnc(SCC(=O)NC3CCCCC3)n2C)cc1 returned SKKanGAS inh 7, CSC inhib -11, T cruzi inh -17, HIF activator 70* and PfHsp90 set2 -12.
`O=C(CSc1nc2ccccc2c(=O)n1CCCN1CCOCC1)Nc1ccccc1OC(F)F` gave Beta cell apopt 6 and PfHsp90 set2 35.
For c1ccc2c(c1)CC/C2=N/Nc1nc2ccccc2[nH]1 the results were SKKanGAS inh 38, T cruzi inh 67*, HIF activator 5 and PfHsp90 set2 0.
CCOc1ccc(/C=N/NC(=O)C2CCCC2)c(OCC)c1 was read as SKKanGAS inh 1, Beta cell apopt -8, CSC inhib -1, T cruzi inh -5, HIF activator 0 and PfHsp90 set2 -4.
CCCCCn1c(N)c(-c2nc3ccccc3s2)c2c([N+](=O)[O-])nn(C)c(=O)c21 was read as SKKanGAS inh 41, Beta cell apopt -3, CSC inhib 35, T cruzi inh 59*, HIF activator 0 and PfHsp90 set2 2.
Screening CCNC(=O)n1cc(-n2cncn2)c(-c2ccccc2)n1 returned SKKanGAS inh -1, Beta cell apopt 3, CSC inhib 26, T cruzi inh 5, HIF activator 0 and PfHsp90 set2 7.
Cc1cc(Oc2cnn(C(C)(C)C)c(=O)c2Cl)cc(C(C)C)c1 was read as SKKanGAS inh 59*, Beta cell apopt 4, CSC inhib 49, T cruzi inh 19, HIF activator -1 and PfHsp90 set2 -8.
Screening COc1cc(CNC(C)c2ccccc2)cc(Br)c1OCc1ccccc1 (stereo not drawn) returned SKKanGAS inh 8, Beta cell apopt 18, CSC inhib 112*, T cruzi inh 51, HIF activator 1 and PfHsp90 set2 0.
